Consider one compound from ChEMBL document CHEMBL3351316, “Scaffold hopping approach on the route to selective tankyrase inhibitors” (Eur J Med Chem, 2014).

Series [1] in a line: Lipophilicity, log D of the compound at pH 7.4. It counts as physicochemical. As to conditions: buffer.
In series [2] the target is T1, Protein mono-ADP-ribosyltransferase PARP8 (Homo sapiens) (UniProt Q8N3A8).
T1 sequence (whole entry): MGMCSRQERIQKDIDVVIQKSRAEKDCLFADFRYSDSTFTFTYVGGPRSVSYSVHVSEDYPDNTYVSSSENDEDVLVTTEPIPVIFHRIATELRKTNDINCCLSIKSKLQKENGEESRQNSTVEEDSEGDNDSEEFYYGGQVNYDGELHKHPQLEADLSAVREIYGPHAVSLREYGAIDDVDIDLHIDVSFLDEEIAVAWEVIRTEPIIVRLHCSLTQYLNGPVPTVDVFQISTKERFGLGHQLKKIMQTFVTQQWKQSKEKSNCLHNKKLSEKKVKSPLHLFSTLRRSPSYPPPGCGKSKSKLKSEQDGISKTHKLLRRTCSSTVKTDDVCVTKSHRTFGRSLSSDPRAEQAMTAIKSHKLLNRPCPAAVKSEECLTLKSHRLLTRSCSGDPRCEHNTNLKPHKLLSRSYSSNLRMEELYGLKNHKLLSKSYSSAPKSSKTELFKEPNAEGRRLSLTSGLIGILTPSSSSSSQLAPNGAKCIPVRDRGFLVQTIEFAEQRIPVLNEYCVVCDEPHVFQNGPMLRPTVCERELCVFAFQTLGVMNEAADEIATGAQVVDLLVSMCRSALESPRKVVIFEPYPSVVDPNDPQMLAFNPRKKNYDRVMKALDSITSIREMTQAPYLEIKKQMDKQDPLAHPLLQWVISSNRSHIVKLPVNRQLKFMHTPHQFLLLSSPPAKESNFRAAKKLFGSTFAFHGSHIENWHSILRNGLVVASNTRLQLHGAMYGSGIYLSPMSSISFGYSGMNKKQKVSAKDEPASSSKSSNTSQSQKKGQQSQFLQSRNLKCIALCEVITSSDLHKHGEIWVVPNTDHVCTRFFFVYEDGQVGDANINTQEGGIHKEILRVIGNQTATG
As to the kind of experiment: Inhibition of human recombinant PARP8 at 10 uM incubated for 1 hr using NAD+, biotinylated NAD+ and activated DNA by luminescence based assay. The procedure, abridged: (§1)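 Recombinant PARP enzyme reactions were run in duplicate for 1 h at rt on histone-coated plates in Tris·HCl pH 8.0 buffer with NAD+, biotinylated NAD+ and activated DNA. Detection used streptavidin-HRP for 30 min at rt, then a chemiluminescent developer. % inhibition = 100 − % activity, scaled between the no-compound (100%) and no-enzyme (0%) signals.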

The target of series [3] is T2, Protein mono-ADP-ribosyltransferase PARP10 (Homo sapiens) (UniProt Q53GL7).
T2 sequence (whole entry): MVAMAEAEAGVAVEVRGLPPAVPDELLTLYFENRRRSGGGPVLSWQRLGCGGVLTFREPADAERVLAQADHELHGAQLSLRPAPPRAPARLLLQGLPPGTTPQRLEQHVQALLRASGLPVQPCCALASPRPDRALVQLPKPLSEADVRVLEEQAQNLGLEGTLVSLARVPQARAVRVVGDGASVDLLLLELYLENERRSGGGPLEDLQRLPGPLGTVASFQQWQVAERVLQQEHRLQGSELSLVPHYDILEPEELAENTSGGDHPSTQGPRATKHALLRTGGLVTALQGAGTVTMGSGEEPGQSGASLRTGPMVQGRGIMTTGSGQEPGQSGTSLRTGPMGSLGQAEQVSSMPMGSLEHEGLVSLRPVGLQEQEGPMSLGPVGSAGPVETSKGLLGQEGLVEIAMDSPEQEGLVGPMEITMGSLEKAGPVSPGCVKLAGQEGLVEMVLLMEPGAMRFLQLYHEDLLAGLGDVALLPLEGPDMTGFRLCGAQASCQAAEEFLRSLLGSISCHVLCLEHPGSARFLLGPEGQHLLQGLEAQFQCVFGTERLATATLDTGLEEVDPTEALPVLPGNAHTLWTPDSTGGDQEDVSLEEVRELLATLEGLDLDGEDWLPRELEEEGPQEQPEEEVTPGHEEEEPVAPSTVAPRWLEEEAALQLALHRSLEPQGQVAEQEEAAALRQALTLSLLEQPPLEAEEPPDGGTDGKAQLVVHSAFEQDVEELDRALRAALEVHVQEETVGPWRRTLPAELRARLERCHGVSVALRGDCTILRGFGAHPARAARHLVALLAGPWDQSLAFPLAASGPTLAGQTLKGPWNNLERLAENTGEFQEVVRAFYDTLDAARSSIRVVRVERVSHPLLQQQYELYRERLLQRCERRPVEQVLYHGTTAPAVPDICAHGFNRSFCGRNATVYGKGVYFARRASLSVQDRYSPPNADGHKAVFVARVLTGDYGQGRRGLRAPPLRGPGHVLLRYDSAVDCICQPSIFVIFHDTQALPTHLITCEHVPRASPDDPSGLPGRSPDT
In words: Inhibition of human recombinant PARP10 at 10 uM incubated for 1 hr using NAD+, biotinylated NAD+ and activated DNA by luminescence based assay. The procedure, abridged:
as §1

Series [4] concerns the target Protein mono-ADP-ribosyltransferase PARP6 (Homo sapiens) (UniProt Q2NL67). In words: Inhibition of human recombinant PARP6 at 10 uM incubated for 1 hr using NAD+, biotinylated NAD+ and activated DNA by luminescence based assay. The procedure, abridged: as §1
Another series relates to RKO. In words: Growth inhibition of Wnt-negative human RKO cells at 1 uM to 10 uM. Format: functional, cell-based.
The target in series [5] is Poly [ADP-ribose] polymerase 2 (Homo sapiens) (UniProt Q9UGN5). In words: Inhibition of human recombinant PARP2 incubated for 1 hr using histone substrate at 1 uM by luminescence based assay. The procedure, abridged: as §1

Activity calls are given as the source filed them. The rule behind the calls is not given here.

Chain of Protein mono-ADP-ribosyltransferase PARP6 (Homo sapiens) (Q2NL67 whole entry): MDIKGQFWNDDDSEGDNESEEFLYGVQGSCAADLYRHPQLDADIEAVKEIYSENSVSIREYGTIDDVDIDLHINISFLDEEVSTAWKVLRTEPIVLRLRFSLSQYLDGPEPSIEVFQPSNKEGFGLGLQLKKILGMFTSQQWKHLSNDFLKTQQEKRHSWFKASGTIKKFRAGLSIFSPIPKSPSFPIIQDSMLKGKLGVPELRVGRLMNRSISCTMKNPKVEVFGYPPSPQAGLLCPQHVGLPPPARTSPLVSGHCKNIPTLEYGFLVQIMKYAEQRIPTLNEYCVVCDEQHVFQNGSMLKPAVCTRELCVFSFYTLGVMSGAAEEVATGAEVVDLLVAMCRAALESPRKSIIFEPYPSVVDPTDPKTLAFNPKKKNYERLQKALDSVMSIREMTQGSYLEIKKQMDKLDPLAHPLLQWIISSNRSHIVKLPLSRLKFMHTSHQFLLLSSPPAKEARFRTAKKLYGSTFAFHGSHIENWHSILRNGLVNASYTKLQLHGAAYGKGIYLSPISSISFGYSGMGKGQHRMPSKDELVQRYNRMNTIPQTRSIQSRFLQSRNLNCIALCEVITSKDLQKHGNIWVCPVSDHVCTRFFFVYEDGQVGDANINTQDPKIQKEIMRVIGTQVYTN
Chain of Poly [ADP-ribose] polymerase 2 (Homo sapiens) (Q9UGN5 whole entry): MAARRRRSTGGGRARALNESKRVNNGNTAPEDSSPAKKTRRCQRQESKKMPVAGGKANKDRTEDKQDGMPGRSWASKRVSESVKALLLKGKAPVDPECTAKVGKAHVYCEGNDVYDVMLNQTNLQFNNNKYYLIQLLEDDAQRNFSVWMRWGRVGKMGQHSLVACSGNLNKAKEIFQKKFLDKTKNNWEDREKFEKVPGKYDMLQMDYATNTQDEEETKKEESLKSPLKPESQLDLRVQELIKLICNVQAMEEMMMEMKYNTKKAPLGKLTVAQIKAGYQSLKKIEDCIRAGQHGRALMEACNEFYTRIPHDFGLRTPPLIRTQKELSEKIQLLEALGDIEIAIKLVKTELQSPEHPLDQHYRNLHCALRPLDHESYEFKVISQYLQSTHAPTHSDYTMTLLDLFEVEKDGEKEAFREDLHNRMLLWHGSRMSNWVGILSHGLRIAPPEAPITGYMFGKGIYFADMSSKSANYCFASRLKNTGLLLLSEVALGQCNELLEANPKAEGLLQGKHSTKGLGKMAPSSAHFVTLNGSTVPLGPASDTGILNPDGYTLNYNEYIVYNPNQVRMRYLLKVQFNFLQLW

One may read the logD as lipophilicity at a set pH, counting ionised and neutral species. High values mean a more lipophilic compound, low ones a more hydrophilic compound. Usually inhibition stands for the change of the read-out against control, counted positive when it falls. Consider `CC(C)(C)c1ccc(-c2nc3c(sc4ccccc43)c(=O)[nH]2)cc1`, for which the logD in series [1] came to 5.16. In addition, the inhibition in series [2] came to 3%; in series [3], 3%; in series [4], 6%; in series [5], 4%. Also, in the series on RKO, the “growth inhibition (GI)” value was “inactive”.
